This is an account of results in ChEMBL document CHEMBL3588858, “Peptidomimetic β-Secretase Inhibitors Comprising a Sequence of Amyloid-β Peptide for Alzheimer's Disease” (J Med Chem, 2015).

Numbered stars: 1 amine (or outer) side, 2 acyl side, 3 side chain; on linkers, the order of the positions; unused ones are H or OH. Square brackets hold non-standard residues; d marks the D form. Peptide text beside a SMILES is read from it. LeuΨ(S-CHOHCH2)Ala = CC(C)C[C@H](N[*:1])[C@@H](O)C[C@@H](C)C(=O)[*:2]

The nature of data set [1]: Half life in human serum by HPLC-FLU analysis. It counts as ADME, cell-free. The method, boiled down:
(§1)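 Peptide solution (50 µM in PBS, 2% DMSO) was mixed 1:4 with human serum or 10% mouse brain homogenate (PBS, 0.5% Triton X-100) and incubated at 37 °C for varying times. Reactions were stopped with acetonitrile and proteins spun out. Intact peptide was quantified by HPLC-FLU against per-compound calibration curves, following decay to about 50%. t1/2 was interpolated from a monophasic model fit; n = 3.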

A short description of data set [2]: Cytotoxicity against human Caco2 cells assessed as cell viability at 25 to 50 uM after 4 to 24 hrs by MTS assay. It counts as cell-based. To be noted: Caco-2 cells, read-out: Activity. The gist of the method:
(§2)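 Confluent Caco-2 cells (passage 26 to 41, grown in high-glucose DMEM with 10% FBS and 1% non-essential amino acids) exposed to test compounds from 2.5 nM to 50 µM in DMEM with 0.5% FBS for 4 h or 24 h. Medium replaced by MTS, 4 h at 37 °C, absorbance read at 490 nm. Viability given as % of cells in 0.5% FBS DMEM.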

The species entered for data set [3] is Homo sapiens. The data set can be described thus: Selectivity ratio of Ki(app) for human recombinant BACE2 to Ki for human recombinant BACE1.
The nature of data set [4]: Half life in mouse brain by HPLC-FLU analysis. In kind it is ADME, tissue-based. The method, boiled down: as §1
Data set [5] has as its system Caco-2. The data set can be described thus: Cytotoxicity against human Caco2 cells assessed as cell viability at 25 to 50 uM after 24 hrs by MTS assay. It counts as cell-based. To be noted: caco-2, 24 h. The gist of the method: as §2
In general terms: Formazan colour is commonly taken as a measure of viable cells.

Data set [6] relates to Serum. The data set is described as follows: Metabolic stability in Wistar rat serum at 0.53 mg/kg, iv after 2 hrs by HPLC-FLU analysis. In kind it is ADME, organism-based. To be noted: in vivo. The gist of the method: (§3)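 Female mice (8–12 weeks, 22–37 g) and male Wistar rats (8–12 weeks, 182–201 g) were fasted 24 h, then dosed iv at 0.53 mg/kg in PBS, in triplicate. Animals were sacrificed at 0.5, 1 and 2 h under pentobarbital. Blood was taken by cardiac puncture and brains perfused with chilled saline. Serum was acetonitrile-precipitated. Whole mouse brain, or rat cortex and hippocampus, was homogenized with an internal standard, HPLC-purified, then analysed by HPLC-FLU and ESI LC-MS.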

Data set [7] deals with Serum. The data set is described as follows: Metabolic stability in female mouse serum at 0.53 mg/kg, iv by HPLC-FLU analysis. It counts as ADME, organism-based. To be noted: in vivo. The gist of the method: as §3
Data set [8] has as its system Cortex. The data set is described as follows: Metabolic stability in Wistar rat brain cortex at 0.53 mg/kg, iv after 2 hrs by HPLC-FLU analysis. In kind it is ADME, organism-based. To be noted: in vivo. The method, boiled down:
as §3

Data set [9] deals with Brain. The data set is described as follows: Retention time of the compound in female mouse brain at 0.53 mg/kg, iv by HPLC-FLU analysis. It counts as ADME, organism-based. To be noted: in vivo. The gist of the method: as §3
The test system of data set [10] is Brain. The data set is described as follows: Retention time of the compound in female mouse brain treated with 0.53 mg/kg, iv (3S,6S,9S,12S,15S,18S,21R,23S,24S,27S,30S,33S)-33-acetamido-15-benzyl-3-carbamoyl-6-(2-carboxyethyl)-27-(carboxymethyl)-23-hydroxy-12-(4-hydroxybenzyl)-24,30-diisobutyl-18-isopropyl-9,21-dimethyl-5,8,11,14,17,20,26,29,32-nonaoxo-4,7,10,13,16,19,25,28,31-nonaazahexatriacontane-1,36-dioic acid by HPLC-FLU analysis. It counts as ADME, organism-based. To be noted: in vivo. The gist of the method:
as §3

Data set [11] relates to Cortex. The data set is described as follows: Drug formation in Wistar rat brain cortex treated with 0.53 mg/kg, iv (3S,6S,9S,12S,15S,18S,21R,23S,24S,27S,30S,33S)-33-acetamido-15-benzyl-3-carbamoyl-6-(2-carboxyethyl)-27-(carboxymethyl)-23-hydroxy-12-(4-hydroxybenzyl)-24,30-diisobutyl-18-isopropyl-9,21-dimethyl-5,8,11,14,17,20,26,29,32-nonaoxo-4,7,10,13,16,19,25,28,31-nonaazahexatriacontane-1,36-dioic acid measured after 2 hrs by …. In kind it is ADME, organism-based. To be noted: in vivo.

Data set [12] deals with Brain. The data set is described as follows: Drug formation in female mouse brain treated with 0.53 mg/kg, iv (3S,6S,9S,12S,15S,18S,21R,23S,24S,27S,30S,33S)-33-acetamido-15-benzyl-3-carbamoyl-6-(2-carboxyethyl)-27-(carboxymethyl)-23-hydroxy-12-(4-hydroxybenzyl)-24,30-diisobutyl-18-isopropyl-9,21-dimethyl-5,8,11,14,17,20,26,29,32-nonaoxo-4,7,10,13,16,19,25,28,31-nonaazahexatriacontane-1,36-dioic acid measured up to 2 hrs by HPLC-FLU/LC-MS …. It counts as ADME, organism-based. To be noted: in vivo.

The nature of data set [13]: Drug uptake in female mouse brain at 0.53 mg/kg, iv up to 1 hr by HPLC-FLU analysis. It counts as ADME, organism-based. To be noted: read-out: Drug uptake. The gist of the method: as §3
Data set [14] relates to Serum. The data set can be described thus: Drug formation in Wistar rat serum treated with 0.53 mg/kg, iv (3S,6S,9S,12S,15S,18S,21R,23S,24S,27S,30S,33S)-33-acetamido-15-benzyl-3-carbamoyl-6-(2-carboxyethyl)-27-(carboxymethyl)-23-hydroxy-12-(4-hydroxybenzyl)-24,30-diisobutyl-18-isopropyl-9,21-dimethyl-5,8,11,14,17,20,26,29,32-nonaoxo-4,7,10,13,16,19,25,28,31-nonaazahexatriacontane-1,36-dioic acid measured after 2 hrs by HPLC-FLU/LC-MS …. In kind it is ADME, organism-based. To be noted: in vivo.

Broadly, the half-life is how long it takes for the measured level to halve. Read a low half-life as fast loss. In the case of `CC(C)C[C@H](NC(=O)[C@@H](N)CCC(=O)O)C(=O)N[C@@H](CC(=O)O)C(=O)N[C@@H](CC(C)C)[C@@H](O)C[C@@H](C)C(=O)N[C@H](C(=O)N[C@@H](Cc1ccccc1)C(=O)N[C@@H](Cc1ccc(O)cc1)C(=O)N[C@@H](C)C(=O)N[C@@H](CCC(=O)O)C(=O)N[C@@H](CC(=O)O)C(N)=O)C(C)C` (H-ELD[LeuΨ(S-CHOHCH2)Ala]VFYAED-NH2), the half-life in data set [1] is 126 min; in [4] it was 138 min. Moreover, in [2], the viability at up to 50 µM is > 80%. Moreover, in data set [3], the Ratio came to 7.5. Moreover, the Activity entry in data set [5] is “Non-toxic”.
Regarding `CC(C)C[C@H](NC(=O)[C@@H](N)CCC(=O)O)C(=O)N[C@@H](CC(=O)O)C(=O)N[C@@H](CC(C)C)[C@@H](O)C[C@@H](C)C(=O)N[C@H](C(=O)N[C@@H](CCC(=O)O)C(=O)N[C@@H](Cc1ccccc1)C(=O)O)C(C)C` (H-ELD[LeuΨ(S-CHOHCH2)Ala]VEF-OH), the figures for the half-life in data set [1] and in [4] were 132 min and 348 min, respectively. The viability at 50 µM in [2] is > 80%. Besides, the Activity result in data set [5] is on record as “Non-toxic”.
For `CC(=O)N[C@@H](CCC(=O)O)C(=O)N[C@@H](CC(C)C)C(=O)N[C@@H](CC(=O)O)C(=O)N[C@@H](CC(C)C)[C@@H](O)C[C@@H](C)C(=O)N[C@H](C(=O)N[C@@H](Cc1ccccc1)C(=O)N[C@@H](Cc1ccc(O)cc1)C(=O)N[C@@H](C)C(=O)N[C@@H](CCC(=O)O)C(=O)N[C@@H](CC(=O)O)C(N)=O)C(C)C` (Ac-ELD[LeuΨ(S-CHOHCH2)Ala]VFYAED-NH2), the results for the half-life in data set [1] and in data set [4] were 360 min and 206 min, respectively. For the same compound, the viability at 50 µM in data set [2] was > 80%. Also, the Ratio in data set [3] was found to be 9.2. In addition, the results for the Stability entry in data set [6], in data set [7] and in data set [8] were “Stable”, “Unstable” and “Unstable”, respectively. Moreover, the Activity result in data set [5] is on record as “Non-toxic”. Moreover, the Retention_time in data set [9] was found to be 23.6 min.
Regarding `CC(C)C[C@H](NC(=O)[C@@H](N)CCC(=O)O)C(=O)N[C@@H](CC(=O)O)C(=O)N[C@@H](CC(C)C)[C@@H](O)C[C@@H](C)C(=O)N[C@H](C(=O)N[C@@H](Cc1ccccc1)C(=O)N[C@@H](Cc1ccc(O)cc1)C(=O)N[C@@H](C)C(=O)N[C@@H](CCC(=O)O)C(=O)N[C@@H](CC(=O)O)C(=O)O)C(C)C` (H-ELD[LeuΨ(S-CHOHCH2)Ala]VFYAED-OH), the half-life in data set [1] was 180 min; in data set [4], 360 min. Moreover, the Retention_time in [10] is listed as 22.9 min. Besides, the Ratio in [3] turned out to be 7.5. Besides, the Drug metabolism entry in [11], in data set [12] and in data set [14] was “metabolite_detected” each time. For the same compound, the concentration at 1 h in [13] is 20 nM.
In the case of `CC(C)C[C@H](NC(=O)[C@@H](N)CCC(=O)O)C(=O)N[C@@H](CC(=O)O)C(=O)N[C@@H](CC(C)C)[C@@H](O)C[C@@H](C)C(=O)N[C@H](C(=O)N[C@@H](Cc1ccccc1)C(=O)N[C@@H](Cc1ccccc1)C(=O)N[C@@H](C)C(=O)N[C@@H](CCC(=O)O)C(=O)N[C@@H](CC(=O)O)C(N)=O)C(C)C` (H-ELD[LeuΨ(S-CHOHCH2)Ala]VFFAED-NH2), the viability at 50 µM in data set [2] is > 80%. Also, in [3], the Ratio turned out to be 3.7. For the same compound, the Activity result in [5] is on record as “Non-toxic”.
